{
  "source": "ChEMBL document CHEMBL1275560",
  "about": "“Serial daptomycin selection generates daptomycin-nonsusceptible Staphylococcus aureus strains with a heterogeneous vancomycin-intermediate phenotype” (2008)",
  "key": {"Staphylococcus aureus [1]": {"tested_on": "Staphylococcus aureus", "test": "Antimicrobial activity against methicillin-resistant Staphylococcus aureus N315DeltaIP by Etest method", "type": "functional", "method_in_brief": "(§1)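 Etest MICs on Mueller-Hinton agar, run per manufacturer. Fosfomycin plates carried 25 µg/ml glucose-6-phosphate. Daptomycin Etest was also done with 200 µM GdCl3 in agar. Daptomycin MICs were read at 24 h and again at 48 h to capture slowly growing resistant subpopulations.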"}, "Staphylococcus aureus [2]": {"tested_on": "Staphylococcus aureus", "test": "Antimicrobial activity against Staphylococcus aureus 10*3d1-10 by Etest method", "type": "functional", "method_in_brief": "(§2)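 MICs read by Etest on Mueller-Hinton agar, following the manufacturer's method. Agents tested were daptomycin, vancomycin, teicoplanin, linezolid, oxacillin, imipenem, bacitracin, fosfomycin and colistin. For fosfomycin the agar carried 25 µg/ml D-glucose-6-phosphate. The daptomycin Etest was also run with 200 µM gadolinium(III) chloride in the agar. Daptomycin MICs were read at both 24 h and 48 h.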"}, "Staphylococcus aureus [3]": {"tested_on": "Staphylococcus aureus", "test": "Antimicrobial activity against Staphylococcus aureus 10*3d1 by Etest method", "type": "functional", "method_in_brief": "as §2"}, "Staphylococcus aureus [4]": {"tested_on": "Staphylococcus aureus", "test": "Antimicrobial activity against methicillin-resistant Staphylococcus aureus N315DeltaIP assessed as decreased membrane potential", "type": "functional, organism-based", "method_in_brief": "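Flow cytometry with DiOC2(3). Cells were grown to exponential phase (OD600 0.3) in MHB with 50 µg/ml calcium, then diluted 1:100 in kit buffer. GdCl3 was 200 µM final; CCCP-treated and heat-killed cells served as controls. TO-PRO-3 (500 nM) flagged damaged membranes. Dye at 30 µM, 4 min, room temperature. 10,000 cells per run, 488-nm excitation; red/green ratio of population mean fluorescence.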"}, "Staphylococcus aureus [5]": {"tested_on": "Staphylococcus aureus", "test": "Antimicrobial activity against methicillin-resistant Staphylococcus aureus N315DeltaIP by Etest method in presence of 200 uM GdCl3"}, "Staphylococcus aureus [6]": {"tested_on": "Staphylococcus aureus", "test": "Antimicrobial activity against methicillin-resistant Staphylococcus aureus 10*3d1 by Etest method in presence of 200 uM GdCl3", "type": "functional", "method_in_brief": "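Etest on Mueller-Hinton agar containing gadolinium(III) chloride at 200 µM, used as a mechanosensitive channel (MscL) blocker; MICs read at 24 h and also at 48 h so a slowly growing resistant subpopulation is not missed. The strain is a two-step daptomycin-selected derivative of MRSA N315ΔIP, stocked at –80°C in 40% glycerol.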"}, "Staphylococcus aureus [7]": {"tested_on": "Staphylococcus aureus", "test": "Antimicrobial activity against methicillin-resistant Staphylococcus aureus N315DeltaIP heteroresistant subpopulations by Etest method", "type": "functional", "method_in_brief": "as §1"}},
  "note": "Active and inactive are the calls of the source. The rule behind the calls is not given here.",
  "data": [
    {"compound": "CCCCCCCCCC(=O)N[C@@H](Cc1c[nH]c2ccccc12)C(=O)N[C@H](CC(N)=O)C(=O)N[C@@H](CC(=O)O)C(=O)N[C@@H]1C(=O)NCC(=O)N[C@@H](CCCN)C(=O)N[C@@H](CC(=O)O)C(=O)N[C@H](C)C(=O)N[C@@H](CC(=O)O)C(=O)NCC(=O)N[C@H](CO)C(=O)N[C@@H]([C@H](C)CC(=O)O)C(=O)N[C@@H](CC(=O)c2ccccc2N)C(=O)O[C@@H]1C", "values": [
      {"measurement": "MIC", "setting": "Staphylococcus aureus [1]", "value": 0.5, "unit": "µg/mL"},
      {"measurement": "MIC", "setting": "Staphylococcus aureus [2]", "value": 1, "unit": "µg/mL"},
      {"measurement": "MIC", "setting": "Staphylococcus aureus [3]", "value": 3, "unit": "µg/mL"},
      {"measurement": "Activity", "setting": "Staphylococcus aureus [4]", "value": "Active"},
      {"measurement": "MIC", "setting": "Staphylococcus aureus [5]", "value": 0.5, "unit": "µg/mL"},
      {"measurement": "MIC", "setting": "Staphylococcus aureus [6]", "value": 3, "unit": "µg/mL"}
    ]},
    {"compound": "C[C@@H]1O[C@@H]1P(=O)(O)O", "note": "[FOSFOMYCIN]", "values": [
      {"measurement": "MIC", "setting": "Staphylococcus aureus [1]", "value": 12, "unit": "µg/mL"},
      {"measurement": "MIC", "setting": "Staphylococcus aureus [2]", "value": 2, "unit": "µg/mL"},
      {"measurement": "MIC", "setting": "Staphylococcus aureus [3]", "value": 0.5, "unit": "µg/mL"}
    ]},
    {"compound": "C[C@@H](O)[C@H]1C(=O)N2C(C(=O)O)=C(SCCNC=N)C[C@H]12", "note": "[IMIPENEM ANHYDROUS]", "values": [
      {"measurement": "MIC", "setting": "Staphylococcus aureus [7]", "value": 3, "unit": "µg/mL"},
      {"measurement": "MIC", "setting": "Staphylococcus aureus [1]", "value": 2, "unit": "µg/mL"},
      {"measurement": "MIC", "setting": "Staphylococcus aureus [2]", "value": "> 32", "unit": "µg/mL"},
      {"measurement": "MIC", "setting": "Staphylococcus aureus [3]", "value": "> 32", "unit": "µg/mL"}
    ]},
    {"compound": "Cc1onc(-c2ccccc2)c1C(=O)N[C@@H]1C(=O)N2[C@@H]1SC(C)(C)[C@@H]2C(=O)O", "note": "[OXACILLIN]", "values": [
      {"measurement": "MIC", "setting": "Staphylococcus aureus [7]", "value": 192, "unit": "µg/mL"},
      {"measurement": "MIC", "setting": "Staphylococcus aureus [1]", "value": 24, "unit": "µg/mL"},
      {"measurement": "MIC", "setting": "Staphylococcus aureus [2]", "value": "> 256", "unit": "µg/mL"},
      {"measurement": "MIC", "setting": "Staphylococcus aureus [3]", "value": "> 256", "unit": "µg/mL"}
    ]},
    {"compound": "CN[C@H](CC(C)C)C(=O)N[C@H]1C(=O)N[C@@H](CC(N)=O)C(=O)N[C@H]2C(=O)N[C@H]3C(=O)N[C@H](C(=O)N[C@H](C(=O)O)c4cc(O)cc(O)c4-c4cc3ccc4O)[C@H](O)c3ccc(c(Cl)c3)Oc3cc2cc(c3O[C@@H]2O[C@H](CO)[C@@H](O)[C@H](O)[C@H]2O[C@H]2C[C@](C)(N)[C@H](O)[C@H](C)O2)Oc2ccc(cc2Cl)[C@H]1O", "note": "[VANCOMYCIN]", "values": [
      {"measurement": "MIC", "setting": "Staphylococcus aureus [1]", "value": 0.75, "unit": "µg/mL"},
      {"measurement": "MIC", "setting": "Staphylococcus aureus [3]", "value": 3, "unit": "µg/mL"}
    ]},
    {"compound": "COLISTIN", "values": [
      {"measurement": "MIC", "setting": "Staphylococcus aureus [1]", "value": 256, "unit": "µg/mL"},
      {"measurement": "MIC", "setting": "Staphylococcus aureus [2]", "value": 192, "unit": "µg/mL"},
      {"measurement": "MIC", "setting": "Staphylococcus aureus [3]", "value": 192, "unit": "µg/mL"}
    ]}
  ]
}
